# Source: ChEMBL document CHEMBL3044834, “Novel protoporphyrinogen oxidase inhibitors: 3H-pyrazolo[3,4-d][1,2,3]triazin-4-one derivatives” (J Agric Food Chem, 2008)
# Tests used:
# Assay type in all cases: functional
# Digitaria sanguinalis [1] = assay: Herbicidal activity against Digitaria sanguinalis (hairy crabgrass) assessed as inhibition of fresh weed plant weight at 750 g/ha using post-emergence treatment protocol
# Method in brief: (§1)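 Test compounds made up as emulsions by dissolving in 100 µL N,N-dimethylformamide, then adding a little Tween 20 and water. For post-emergence, weed seedlings at one leaf and one stem were sprayed at the same rates as the pre-emergence test. Fresh weight was recorded 15 days after treatment and expressed as percent inhibition versus controls. All treatments were run in triplicate.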
# Echinochloa crus-galli [2] = assay: Herbicidal activity against Echinochloa crus-galli (barnyard grass) assessed as inhibition of fresh weed plant weight at 1500 g/ha using post-emergence treatment protocol; method in brief: as §1
# Amaranthus retroflexus [3] = assay: Herbicidal activity against Amaranthus retroflexus assessed as inhibition of fresh weed plant weight at 375 g/ha using post-emergence treatment protocol; method in brief: as §1
# Digitaria sanguinalis [4] = assay: Herbicidal activity against Digitaria sanguinalis (hairy crabgrass) assessed as inhibition of fresh weed plant weight at 187.5 g/ha using post-emergence treatment protocol; method in brief: as §1
# Digitaria sanguinalis [5] = assay: Herbicidal activity against Digitaria sanguinalis (hairy crabgrass) assessed as inhibition of fresh weed plant weight at 187.5 g/ha using pre-emergence treatment protocol
# Echinochloa crus-galli [6] = assay: Herbicidal activity against Echinochloa crus-galli (barnyard grass) assessed as inhibition of fresh weed plant weight at 750 g/ha using pre-emergence treatment protocol
# Digitaria sanguinalis [7] = assay: Herbicidal activity against Digitaria sanguinalis (hairy crabgrass) assessed as inhibition of fresh weed plant weight at 375 g/ha using post-emergence treatment protocol; method in brief: as §1
# [8] = test system: Brassica rapa subsp. oleifera; assay: Herbicidal activity against Brassica rapa subsp. oleifera assessed as inhibition of fresh weed plant weight at 375 g/ha using post-emergence treatment protocol; method in brief: as §1
# [9] = test system: Brassica rapa subsp. oleifera; assay: Herbicidal activity against Brassica rapa subsp. oleifera assessed as inhibition of fresh weed plant weight at 1500 g/ha using pre-emergence treatment protocol
# Amaranthus retroflexus [10] = assay: Herbicidal activity against Amaranthus retroflexus assessed as inhibition of fresh weed plant weight at 750 g/ha using pre-emergence treatment protocol; method in brief: as §1
# Amaranthus retroflexus [11] = assay: Herbicidal activity against Amaranthus retroflexus assessed as inhibition of fresh weed plant weight at 187.5 g/ha using pre-emergence treatment protocol
# Echinochloa crus-galli [12] = assay: Herbicidal activity against Echinochloa crus-galli (barnyard grass) assessed as inhibition of fresh weed plant weight at 187.5 g/ha using post-emergence treatment protocol; method in brief: as §1
# Digitaria sanguinalis [13] = assay: Herbicidal activity against Digitaria sanguinalis (hairy crabgrass) assessed as inhibition of fresh weed plant weight at 375 g/ha using pre-emergence treatment protocol
# Echinochloa crus-galli [14] = assay: Herbicidal activity against Echinochloa crus-galli (barnyard grass) assessed as inhibition of fresh weed plant weight at 1500 g/ha using pre-emergence treatment protocol
# [15] = test system: Brassica rapa subsp. oleifera; assay: Herbicidal activity against Brassica rapa subsp. oleifera assessed as inhibition of fresh weed plant weight at 375 g/ha using pre-emergence treatment protocol
# Digitaria sanguinalis [16] = assay: Herbicidal activity against Digitaria sanguinalis (hairy crabgrass) assessed as inhibition of fresh weed plant weight at 1500 g/ha using post-emergence treatment protocol; method in brief: as §1
# Echinochloa crus-galli [17] = assay: Herbicidal activity against Echinochloa crus-galli (barnyard grass) assessed as inhibition of fresh weed plant weight at 375 g/ha using pre-emergence treatment protocol; method in brief: as §1
# Amaranthus retroflexus [18] = assay: Herbicidal activity against Amaranthus retroflexus assessed as inhibition of fresh weed plant weight at 750 g/ha using post-emergence treatment protocol; method in brief: as §1
# [19] = test system: Brassica rapa subsp. oleifera; assay: Herbicidal activity against Brassica rapa subsp. oleifera assessed as inhibition of fresh weed plant weight at 1500 g/ha using post-emergence treatment protocol; method in brief: as §1
# Digitaria sanguinalis [20] = assay: Herbicidal activity against Digitaria sanguinalis (hairy crabgrass) assessed as inhibition of fresh weed plant weight at 1500 g/ha using pre-emergence treatment protocol
# [21] = test system: Brassica rapa subsp. oleifera; assay: Herbicidal activity against Brassica rapa subsp. oleifera assessed as inhibition of fresh weed plant weight at 750 g/ha using pre-emergence treatment protocol
# Amaranthus retroflexus [22] = assay: Herbicidal activity against Amaranthus retroflexus assessed as inhibition of fresh weed plant weight at 187.5 g/ha using post-emergence treatment protocol; method in brief: as §1
# Amaranthus retroflexus [23] = assay: Herbicidal activity against Amaranthus retroflexus assessed as inhibition of fresh weed plant weight at 1500 g/ha using pre-emergence treatment protocol
# Echinochloa crus-galli [24] = assay: Herbicidal activity against Echinochloa crus-galli (barnyard grass) assessed as inhibition of fresh weed plant weight at 187.5 g/ha using pre-emergence treatment protocol; method in brief: as §1
# Echinochloa crus-galli [25] = assay: Herbicidal activity against Echinochloa crus-galli (barnyard grass) assessed as inhibition of fresh weed plant weight at 375 g/ha using post-emergence treatment protocol; method in brief: as §1
# [26] = test system: Brassica rapa subsp. oleifera; assay: Herbicidal activity against Brassica rapa subsp. oleifera assessed as inhibition of fresh weed plant weight at 187.5 g/ha using post-emergence treatment protocol; method in brief: as §1
# [27] = test system: Brassica rapa subsp. oleifera; assay: Herbicidal activity against Brassica rapa subsp. oleifera assessed as inhibition of fresh weed plant weight at 187.5 g/ha using pre-emergence treatment protocol
# Amaranthus retroflexus [28] = assay: Herbicidal activity against Amaranthus retroflexus assessed as inhibition of fresh weed plant weight at 1500 g/ha using post-emergence treatment protocol; method in brief: as §1
# Echinochloa crus-galli [29] = assay: Herbicidal activity against Echinochloa crus-galli (barnyard grass) assessed as inhibition of fresh weed plant weight at 750 g/ha using post-emergence treatment protocol; method in brief: as §1
# Amaranthus retroflexus [30] = assay: Herbicidal activity against Amaranthus retroflexus assessed as inhibition of fresh weed plant weight at 375 g/ha using pre-emergence treatment protocol
# [31] = test system: Brassica rapa subsp. oleifera; assay: Herbicidal activity against Brassica rapa subsp. oleifera assessed as inhibition of fresh weed plant weight at 750 g/ha using post-emergence treatment protocol; method in brief: as §1
# Digitaria sanguinalis [32] = assay: Herbicidal activity against Digitaria sanguinalis (hairy crabgrass) assessed as inhibition of fresh weed plant weight at 750 g/ha using pre-emergence treatment protocol
# Echinochloa crus-galli [33] = assay: Herbicidal activity against Echinochloa crus-galli (barnyard grass) assessed as inhibition of fresh weed plant weight at 93.75 g/ha using pre-emergence treatment protocol
# Amaranthus retroflexus [34] = assay: Herbicidal activity against Amaranthus retroflexus assessed as inhibition of fresh weed plant weight at 93.75 g/ha using pre-emergence treatment protocol
# [35] = test system: Brassica rapa subsp. oleifera; assay: Herbicidal activity against Brassica rapa subsp. oleifera assessed as inhibition of fresh weed plant weight at 93.75 g/ha using pre-emergence treatment protocol
# Digitaria sanguinalis [36] = assay: Herbicidal activity against Digitaria sanguinalis (hairy crabgrass) assessed as inhibition of fresh weed plant weight at 93.75 g/ha using pre-emergence treatment protocol
SMILES,inhibition at 1500 g/ha (Echinochloa crus-galli [2]) [%],inhibition at 187.5 g/ha (Digitaria sanguinalis [5]) [%],inhibition at 750 g/ha (Echinochloa crus-galli [6]) [%],inhibition at 1500 g/ha [9] [%],inhibition at 750 g/ha (Amaranthus retroflexus [10]) [%],inhibition at 187.5 g/ha (Amaranthus retroflexus [11]) [%],inhibition at 375 g/ha (Digitaria sanguinalis [13]) [%],inhibition at 1500 g/ha (Echinochloa crus-galli [14]) [%],inhibition at 375 g/ha [15] [%],inhibition at 1500 g/ha (Digitaria sanguinalis [16]) [%],inhibition at 375 g/ha (Echinochloa crus-galli [17]) [%],inhibition at 1500 g/ha [19] [%],inhibition at 1500 g/ha (Digitaria sanguinalis [20]) [%],inhibition at 750 g/ha [21] [%],inhibition at 1500 g/ha (Amaranthus retroflexus [23]) [%],inhibition at 187.5 g/ha (Echinochloa crus-galli [24]) [%],inhibition at 187.5 g/ha [27] [%],inhibition at 1500 g/ha (Amaranthus retroflexus [28]) [%],inhibition at 375 g/ha (Amaranthus retroflexus [30]) [%],inhibition at 750 g/ha (Digitaria sanguinalis [32]) [%],also measured
C#CCOc1cc(-n2nnc3c(cnn3CC=C)c2=O)c(F)cc1Cl,38.3,6.5,0,7.4,41,21.3,13,0,0,41.3,0,18.5,37.4,0,87,0,0,88.6,27.9,17.4,inhibition at 750 g/ha (Digitaria sanguinalis [1]): 19.4%; inhibition at 375 g/ha (Amaranthus retroflexus [3]): 12.2%; inhibition at 187.5 g/ha (Digitaria sanguinalis [4]): 0%; inhibition at 375 g/ha (Digitaria sanguinalis [7]): 0%; inhibition at 375 g/ha [8]: 3.4%; inhibition at 187.5 g/ha (Echinochloa crus-galli [12]): 7.3%; inhibition at 750 g/ha (Amaranthus retroflexus [18]): 41.5%; inhibition at 187.5 g/ha (Amaranthus retroflexus [22]): 7.3%; inhibition at 375 g/ha (Echinochloa crus-galli [25]): 11.2%; inhibition at 187.5 g/ha [26]: 0%; inhibition at 750 g/ha (Echinochloa crus-galli [29]): 17.1%; inhibition at 750 g/ha [31]: 7.4%
C#CCN1C(=O)COc2cc(F)c(-n3nnc4c(cnn4C)c3=O)cc21,58.4,80,100,98.8,100,66,100,100,95.6,39.2,94.8,45.6,100,97.1,100,48.4,77.7,71.8,96.3,100,inhibition at 93.75 g/ha (Echinochloa crus-galli [33]): 47.1%; inhibition at 93.75 g/ha (Amaranthus retroflexus [34]): 60.2%; inhibition at 93.75 g/ha [35]: 47.3%; inhibition at 93.75 g/ha (Digitaria sanguinalis [36]): 26.8%
C#CCN1C(=O)COc2cc(F)c(-n3nnc4nn(CCC)cc4c3=O)cc21,40.9,0,16.9,75.1,100,100,26.1,37.8,45.5,43.8,5.6,27.9,51.6,55.2,100,0,16.4,100,100,32.6,inhibition at 750 g/ha (Digitaria sanguinalis [1]): 22.2%; inhibition at 375 g/ha (Amaranthus retroflexus [3]): 100%; inhibition at 187.5 g/ha (Digitaria sanguinalis [4]): 13.9%; inhibition at 375 g/ha (Digitaria sanguinalis [7]): 16.7%; inhibition at 375 g/ha [8]: 18.9%; inhibition at 187.5 g/ha (Echinochloa crus-galli [12]): 10.2%; inhibition at 750 g/ha (Amaranthus retroflexus [18]): 100%; inhibition at 187.5 g/ha (Amaranthus retroflexus [22]): 56.1%; inhibition at 375 g/ha (Echinochloa crus-galli [25]): 11.2%; inhibition at 187.5 g/ha [26]: 11.4%; inhibition at 750 g/ha (Echinochloa crus-galli [29]): 25.9%; inhibition at 750 g/ha [31]: 19.4%
